Screening data (PubChem)
Compounds with a hit are over-represented: about 2.9% of the library has one in this group of screens.
DENV2 CPE rescue: protects cells from dengue virus 2 cytopathic effect | DENV2-infected cells, cytopathic effect rescue, plate reader | CPE inhibition, % at 9.99 µM | 350,000 compounds, 1.7% hits | AID 651640; in the data active = CPE inhibition above about 20%, passing the limit was not always enough; inconclusive = no clear call, values can overlap the other calls; tested in BHK-21 cells;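 note: 0% = median of neutral control wells and 100% = median of positive control wells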
SIRT5 block: blocks human SIRT5 desuccinylation of peptide | Q9NXA8 | Purified SirT5, succinyl-peptide AMC, trypsin-coupled fluorescence | inhibition, % at 15 µM | 330,000 compounds, 1.1% hits | AID 652115; in the data active = inhibition above about 15%; inconclusive = no clear call, values can overlap the other calls
E-sel inducer: induces E-selectin expression in human endothelial cells; activation, % at 7.58 µM; P16581; 260,000 compounds, 0.37% hits; HUVEC E-selectin immunofluorescence imaging; normalized: neutral wells 0, TNF-alpha wells 100; AID 686992;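 active = mean E-selectin-positive cell signal at least 10% of the positive control, reached in at least 60% of replicates, without over 20% cell loss; inconclusive = no rule given, readout overlaps actives, possibly toxicity-flagged; inactive = the rest, including those meeting only one limit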
Target sequence (P16581 whole entry, looked up): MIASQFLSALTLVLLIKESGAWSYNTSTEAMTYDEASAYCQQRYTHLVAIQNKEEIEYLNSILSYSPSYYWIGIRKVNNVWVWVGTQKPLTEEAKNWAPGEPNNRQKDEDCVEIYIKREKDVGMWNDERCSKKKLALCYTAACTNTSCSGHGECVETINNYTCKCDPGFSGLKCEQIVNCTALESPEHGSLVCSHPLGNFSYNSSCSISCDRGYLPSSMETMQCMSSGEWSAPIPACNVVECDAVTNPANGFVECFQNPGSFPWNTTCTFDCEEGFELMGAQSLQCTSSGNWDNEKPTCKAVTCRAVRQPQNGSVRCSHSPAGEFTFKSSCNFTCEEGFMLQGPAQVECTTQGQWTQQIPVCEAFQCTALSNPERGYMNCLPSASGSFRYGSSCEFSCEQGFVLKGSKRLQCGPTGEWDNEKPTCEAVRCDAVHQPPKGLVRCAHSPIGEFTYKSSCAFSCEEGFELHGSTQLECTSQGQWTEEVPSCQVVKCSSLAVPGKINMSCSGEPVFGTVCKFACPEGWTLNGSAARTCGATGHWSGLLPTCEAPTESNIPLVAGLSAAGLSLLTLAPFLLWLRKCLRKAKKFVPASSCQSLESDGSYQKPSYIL
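Assay system: HUVEC, human umbilical vein endothelial cells / Amount: 3,000 HUVEC/well / Controls: TNF-alpha positive control, DMSO neutral control / Compound dosing: single concentration / Medium: EGM-2 over gelatin coat / Evaluation: percent E-selectin-positive cells / Signal: immunofluorescence imaging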
Numbers without * were called inactive; ? = inconclusive; nt = no result shown.

SMILES | DENV2 CPE rescue | SIRT5 block | E-sel inducer
COc1ccccc1CN(Cc1cccnc1)S(=O)(=O)c1ccc(-n2cnnn2)c(OC)c1 | 4.3 | -3.0 | nt
CN1C(=O)c2cc(NC(=O)Nc3ccccc3)ccc2OC[C@@H]2O[C@@H](CC(=O)O)CC[C@@H]21 | 56.6* | 7.8 | 0.0
CC1(C)C2CCC(C2)C1(C)N=C1OC(CCl)CS1 (configuration not stated) | -3.0 | -1.3 | nt
Nc1nc(=O)n(C2CCCCO2)cc1Br (configuration not stated) | -3.3 | -2.0 | 0.3
O=C(Cc1cccc(NC(=O)C2CCCN(C(=O)C3CCCC3)C2)c1)Nc1ccc(C(=O)N2CCOCC2)cc1 (configuration not stated) | 27.4* | 2.2 | -0.2
CCOc1ccc(NC(=O)CSc2nc(N)c(-c3ccccc3)c(=O)[nH]2)cc1 | -2.2 | 3.7 | nt
N=C(N)c1ccc(N)cc1 | -6.4 | -2.8 | 0.1
COC(=O)C(c1ccccc1)C1(O)CC(C)N(C)CC1C (configuration not stated) | 1.3 | 25.8* | nt
C[C@@H]1CN([C@@H](C)CO)S(=O)(=O)c2ccc(C#CCN(C)C)cc2O[C@H]1CN(C)C(=O)c1ccccc1F | -2.5 | -1.4 | 0.5
COc1ccc(S(=O)(=O)N(C)C[C@@H]2OCCCC[C@@H](C)Oc3ccc(NS(=O)(=O)c4ccc(Cl)cc4)cc3C(=O)N([C@H](C)CO)C[C@@H]2C)cc1 | -4.9 | 16.4* | 0.0
CCN(CC(=O)Nc1cccc(OC)c1)CC(=O)Nc1ccc(Br)c(C)c1 | -3.4 | -1.9 | -0.1
Cc1ccccc1S(=O)(=O)NCC[C@@H]1CC[C@H](NC(=O)Nc2cccc(F)c2)[C@@H](CO)O1 | 0.3 | -2.7 | 0.1
O=C(c1cccc(S(=O)(=O)N2CCN(c3ccccc3)CC2)c1)N1CCCC(C(F)(F)F)C1 (configuration not stated) | -14.2 | -1.4 | 0.1
Cc1ccc(S(=O)(=O)Nc2ccc3c(c2)C(=O)N([C@H](C)CO)C[C@@H](C)[C@@H](CN(C)S(=O)(=O)c2ccccc2)OCCCC[C@@H](C)O3)cc1 | -0.1 | 20.7* | 0.2
CC(C)CC#Cc1ccc2c(c1)O[C@@H](CN(C)C(=O)c1ccccc1F)[C@H](C)CN([C@@H](C)CO)S2(=O)=O | 39.4* | 7.4 | -0.4
C[C@H](CO)N1C[C@H](C)[C@@H](CN(C)Cc2ccc(Cl)c(Cl)c2)OCCCC[C@H](C)Oc2ccc(NS(=O)(=O)c3cccs3)cc2C1=O | -13.4 | 19.3* | 0.4
Nc1c(C(=O)Nc2ccccc2)sc2ncc([N+](=O)[O-])cc12 | -2.0 | -1.2 | 0.3
C[C@@H]1CCCCO[C@@H](CN(C)Cc2ccc(C(F)(F)F)cc2)[C@@H](C)CN([C@H](C)CO)C(=O)c2cc(NS(=O)(=O)c3ccc(F)cc3)ccc2O1 | -11.5 | 4.3 | 0.1
CC(C)C#Cc1cnc2c(c1)C(=O)N([C@@H](C)CO)C[C@H](C)[C@H](CN(C)C(=O)c1cccc(F)c1)O2 | 10.0 | -0.7 | 0.0
C[C@H]1CN([C@@H](C)CO)C(=O)c2cccc(NC(=O)c3cnccn3)c2O[C@@H]1CN(C)Cc1ccc2c(c1)OCO2 | 24.2* | -3.6 | -8.9
COc1cc(/C=N/NC(=O)c2ccc3c(c2)OCO3)ccc1O | 8.9 | -1.3 | nt
Cc1ccc(C(C(=O)NC(C)(C)C)N(Cc2ccco2)C(=O)CCC(=O)Nc2ccccn2)cc1 (configuration not stated) | ? | -0.8 | nt
O=C(C[C@H]1CC[C@H](NC(=O)c2ccc(F)cc2)[C@@H](CO)O1)NCCc1ccccc1 | -4.3 | 0.3 | 0.2
CC1(C)CC(=O)C(N=Nc2ccc(F)cc2)=C(O)C1 | 7.8 | 29.8* | 1.2
S=C1NCCN1CC1CCN(CCCC2CCCC2)CC1 | 72.5* | -3.7 | 0.8
SMILES | DENV2 CPE rescue | SIRT5 block | E-sel inducer
COCCNC(=O)c1cc2c(c(-c3cccc(-c4cccc(F)c4)c3)n1)[C@@H](CCO)N(S(=O)C(C)(C)C)C2 (some centres not stated) | 5.5 | -4.1 | nt
CCC(=O)Nc1ccc2c(c1)C(=O)N(C)C[C@@H](OC)[C@@H](C)CN(C(=O)COC)[C@@H](C)CO2 | 6.6 | nt | -0.1
CC(C)Sc1nc2ccc(Br)cc2[nH]1 | -7.1 | -4.1 | nt
COc1ccc(NC(=O)N(C)C[C@@H]2OCCCC[C@@H](C)Oc3ccc(NC(=O)c4ccncc4)cc3C(=O)N([C@H](C)CO)C[C@H]2C)cc1 | 20.3* | nt | -0.1
O=S(=O)(NCc1cccnc1)c1ccc(Cl)c2ccccc12 | 19.5 | -5.0 | 27.1*
O=C(Nc1ccc2c(c1)OCCO2)C1c2ccccc2OCC(=O)N1Cc1ccc2c(c1)OCO2 (configuration not stated) | -2.6 | -0.1 | 0.0
Cc1nn(-c2ccccc2)c(N)c1C1(O)C(=O)Nc2ccccc21 (configuration not stated) | -3.4 | nt | 9.3
COc1ccc(Cc2c(-c3ccccc3)nc3c(C)cc(Br)cn23)c(C)c1 | -9.2 | -1.0 | 0.0
C[C@H](CO)N1C[C@H](C)[C@@H](CN(C)S(C)(=O)=O)OCCCC[C@H](C)Oc2ccc(NS(=O)(=O)c3ccc(Cl)cc3)cc2C1=O | -5.7 | -0.3 | 0.0
COc1ccc(S(=O)(=O)Cc2ccc(C(=O)NC3CC3)o2)cc1 | 24.5* | nt | nt
CCOc1ccc2cc(C#N)c(SCC(=O)N3CCC(C)CC3)nc2c1 | nt | nt | 1.7
CC(=O)Nc1cccc(-c2cn3ccccc3n2)c1 | 5.2 | -6.7 | -0.2
O=C(O)c1ccc(OCC(O)Cn2c3ccccc3c3ccccc32)cc1 (configuration not stated) | 4.3 | 23.9* | nt
Cc1ccc(S(=O)(=O)N(C)C[C@H]2OCCCC[C@H](C)Oc3ccc(NS(=O)(=O)c4ccc(Cl)cc4)cc3C(=O)N([C@H](C)CO)C[C@@H]2C)cc1 | 6.7 | 24.0* | 0.3
CCCC#Cc1ccc2c(c1)O[C@@H](CN(C)C(=O)NCCC)[C@@H](C)CN([C@H](C)CO)S2(=O)=O | -0.2 | 12.2 | -0.2
CO[C@H]1CN(C)C(=O)c2ccc(NC(=O)C3CCC3)cc2OC[C@H](C)N(Cc2nccs2)C[C@H]1C | 16.3 | 0.4 | -0.1
C[C@@H]1CN([C@@H](C)CO)C(=O)c2cccc(NC(=O)c3ccncc3)c2O[C@@H]1CN(C)Cc1ccncc1 | 7.2 | 2.3 | -0.2
CCCCN1C=C(C(=O)OCC)C(=O)CC1 | 9.9 | -1.5 | nt
COC(=O)c1cc(=O)n(-c2ccccc2)c(=Nc2ccccc2)s1 | -0.9 | 6.5 | -0.2
Cc1ccc(S(=O)(=O)Oc2ccc(/C=C3/C(=N)N4C(=NC3=O)SN=C4S(C)(=O)=O)cc2)cc1 | -1.2 | 5.6 | -0.7
CC(C)NC(=O)N(C)C[C@@H]1Oc2ccc(NC(=O)Cc3cn(C)c4ccccc34)cc2C(=O)N([C@@H](C)CO)C[C@@H]1C | 4.1 | -0.9 | 4.8
CC(C)C[C@H](NC(=O)c1[nH]cnc1C(=O)Nc1ccccc1)C(=O)OC(C)(C)C | -0.3 | 0.3 | 0.0
Cc1ccc(-n2c(SCC(=O)NC3CCS(=O)(=O)C3)nc3ccccc3c2=O)c(C)c1 (configuration not stated) | 38.3* | -0.3 | 0.6
C[C@@H]1CN([C@H](C)CO)C(=O)Cc2cc(NC(=O)CCC(F)(F)F)ccc2O[C@@H]1CN(C)Cc1ccccc1 | -6.6 | -4.8 | 0.4
COc1ccc2c3c(n(C)c2c1)[C@@H](CO)N(S(=O)(=O)c1ccc(C)cc1)CC31CCN(C(=O)c2ccccn2)CC1 | -9.1 | 1.1 | -0.3
CC1C=NC(S(=O)(=O)N2CC[C@@H]3[C@@H](CO)N(C)c4ccc(C5=CCCCC5)cc4[C@@H]32)=N1 (some centres not stated) | -5.3 | 2.7 | 0.4
C[C@@H]1CN([C@H](C)CO)C(=O)Cc2cc(NC(=O)Nc3cccc4ccccc34)ccc2O[C@H]1CN(C)Cc1ccc(C(F)(F)F)cc1 | -7.8 | 3.2 | nt
CN(C)c1ccc(C(C(=O)NCC2CCCO2)N(C(=O)c2snc(C(N)=O)c2N)c2ccccc2)cc1 (configuration not stated) | 8.7 | 0.3 | 0.1
C[C@H]1CN([C@@H](C)CO)C(=O)c2cc(NC(=O)c3ccncc3)ccc2O[C@H]1CN(C)C(=O)Nc1ccccc1 | 64.4* | -0.9 | -0.2
COc1ccc(-c2[nH]ncc2CN2CCN(C(=O)c3cccs3)CC2)c(F)c1 | 15.5 | 1.5 | -0.2
